Measured values reported in ChEMBL document CHEMBL4364284, “Design, Synthesis, and Efficacy Testing of Nitroethylene- and 7-Nitrobenzoxadiazol-Based Flavodoxin Inhibitors against Helicobacter pylori Drug-Resistant Clinical Strains and in Helicobacter pylori-Infected Mice” (J Med Chem, 2019).
≈ marks a conversion by molar mass, not a printed value. Calls of active or inactive are those of the source. The rule behind the calls is not given here.

What was measured:
[1] = Cytotoxicity against human HeLa cells assessed as reduction in cell viability by XTT assay; format: cell-based; details: read-out: MCC50
In short: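 HeLa cells grown in DMEM with 10% FBS, penicillin and streptomycin at 37 °C, 5% CO2; 30 000 cells/well. XTT viability read at 450 and 650 nm. MCC50 (50% lysis) came from viability-versus-concentration curves. Two experiments, each in triplicate.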

[2] = molecular target: T1, Flavodoxin (Helicobacter pylori (strain ATCC 700392 / 26695) (Campylobacter pylori)) (UniProt O25776); experiment: Inhibition of flavodoxin in Helicobacter pylori SS1 assessed as reduction in bacterial growth measured after 48 hrs by resazurin staining-based microdilution method
T1 sequence (whole entry): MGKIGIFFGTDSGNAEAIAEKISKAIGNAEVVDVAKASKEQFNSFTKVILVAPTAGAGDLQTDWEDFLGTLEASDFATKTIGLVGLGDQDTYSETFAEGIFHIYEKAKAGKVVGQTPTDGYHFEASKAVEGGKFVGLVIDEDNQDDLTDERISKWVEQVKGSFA
In short: (§1)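 Broth microdilution in brain heart infusion with 4% FBS. Inoculum diluted to OD600 0.01. Two-fold dilutions from a DMSO stock cover 64–0.031 μg/mL, with DMSO ≤1% v/v. Incubated 48 h at 37 °C under microaerophilic conditions. MIC is the lowest concentration giving complete growth inhibition, read by resazurin colour change and confirmed by spotting on blood agar. Run twice in triplicate.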

[3] = molecular target: T1, Flavodoxin (Helicobacter pylori (strain ATCC 700392 / 26695) (Campylobacter pylori)); experiment: Inhibition of flavodoxin in Mnz-resistant Helicobacter pylori NCTC 11637 ATCC 43504 assessed as reduction in bacterial growth measured after 48 hrs by resazurin staining-based microdilution method; details: Helicobacter pylori NCTC 11637 = CCUG 17874 = ATCC 43504; in short: as §1
[4] = molecular target: T1, Flavodoxin (Helicobacter pylori (strain ATCC 700392 / 26695) (Campylobacter pylori)); experiment: Inhibition of flavodoxin in Helicobacter pylori ATCC 700392 26695 assessed as reduction in bacterial growth measured after 48 hrs by resazurin staining-based microdilution method; details: Helicobacter pylori 26695; in short: as §1
[5] = Therapeutic index, ratio of MCC50 for human HeLa cells to MIC for inhibition of flavodoxin in Helicobacter pylori SS1 assessed as reduction in bacterial growth; format: toxicity; details: HeLa cells versus Helicobacter pylori SS1, read-out: TI
In short: (§2)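 TI is MCC50/MIC. For MCC50, HeLa cells (30 000/well, DMEM with 10% FBS) were exposed to compound at 25–1000 μM final. Viability by XTT at 450/650 nm; MCC50 is the concentration giving 50% lysis from viability curves. Run twice in triplicate.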

[6] = Therapeutic index, ratio of MCC50 for human HeLa cells to MIC for inhibition of flavodoxin in Mnz-resistant Helicobacter pylori NCTC 11637 ATCC 43504 assessed as reduction in bacterial growth; format: toxicity; details: read-out: TI; in short: as §2
[7] = Therapeutic index, ratio of MCC50 for human HeLa cells to MIC for inhibition of flavodoxin in Helicobacter pylori ATCC 700392 26695 assessed as reduction in bacterial growth; format: toxicity; details: HeLa cells versus Helicobacter pylori ATCC 700392 26695, read-out: TI; in short: as §2
[8] = Therapeutic index, ratio of MCC50 for human HeLa cells to MIC for inhibition of flavodoxin in metronidazole-resistant Helicobacter pylori isolate 1 assessed as reduction in bacterial growth; format: toxicity; details: read-out: TI; in short: as §2
[9] = Therapeutic index, ratio of MCC50 for human HeLa cells to MIC for inhibition of flavodoxin in metronidazole-resistant Helicobacter pylori isolate 2 assessed as reduction in bacterial growth; format: toxicity; details: read-out: TI; in short: as §2
[10] = Therapeutic index, ratio of MCC50 for human HeLa cells to MIC for inhibition of flavodoxin in metronidazole-resistant Helicobacter pylori isolate 3 assessed as reduction in bacterial growth; format: toxicity; details: read-out: TI; in short: as §2
[11] = Therapeutic index, ratio of MCC50 for human HeLa cells to MIC for inhibition of flavodoxin in clarithromycin/metronidazole-resistant Helicobacter pylori isolate 4 assessed as reduction in bacterial growth; format: toxicity; details: read-out: TI; in short: as §2
[12] = Therapeutic index, ratio of MCC50 for human HeLa cells to MIC for inhibition of flavodoxin in rifampicin-resistant Helicobacter pylori isolate 5 assessed as reduction in bacterial growth; format: toxicity; details: read-out: TI; in short: as §2
[13] = Therapeutic index, ratio of MCC50 for human HeLa cells to MIC for inhibition of flavodoxin in clarithromycin/metronidazole-resistant Helicobacter pylori isolate 6 assessed as reduction in bacterial growth; format: toxicity; details: read-out: TI; in short: as §2
[14] = molecular target: T1, Flavodoxin (Helicobacter pylori (strain ATCC 700392 / 26695) (Campylobacter pylori)); experiment: Binding affinity to Helicobacter pylori flavodoxin by thermal upshift assay
[15] = molecular target: T1, Flavodoxin (Helicobacter pylori (strain ATCC 700392 / 26695) (Campylobacter pylori)); experiment: Binding affinity to Helicobacter pylori flavodoxin by isothermal titration calorimetric method
[16] = test system: Escherichia coli; experiment: Effect on growth of Escherichia coli DH5[alpha] after 48 hrs by resazurin-dye based microdilution assay; format: organism-based
[17] = test system: Staphylococcus aureus; experiment: Effect on growth of Staphylococcus aureus ATCC 1228 after 48 hrs by resazurin-dye based microdilution assay; format: organism-based
[18] = Stability of the compound in DMSO-d6 at pH 1 incubated for 19 hrs under shaking condition by 1H-NMR analysis; format: physicochemical; details: pH 1, 19 h
[19] = Toxicity in NMRI mouse infected with Helicobacter pylori SS1 assessed as change in body weight at 10 to 20 mg/100g, po administered daily via gavage for 8 days starting from 1 week post-infection; format: organism-based; details: in vivo
In short: (§3)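 Female 6-week-old SPF NMRI mice infected orogastrically with Hp SS1 on days 1 and 3. Compound in 5–10% DMSO/olive oil (100 μL) given by daily oral gavage for 8 days from day 8. Body weight and appetite were monitored during treatment; infected controls received vehicle alone.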

[20] = Toxicity in NMRI mouse infected with Helicobacter pylori SS1 assessed as change in appetite at 10 to 20 mg/100g, po administered daily via gavage for 8 days starting from 1 week post-infection; format: organism-based; details: in vivo; in short: as §3
[21] = Toxicity in NMRI mouse assessed as change in body weight at 10 to 20 mg/100g, po administered daily via gavage for 8 days; format: organism-based; details: in vivo, 192 h
[22] = molecular target: T1, Flavodoxin (Helicobacter pylori (strain ATCC 700392 / 26695) (Campylobacter pylori)); experiment: Inhibition of flavodoxin in metronidazole-resistant Helicobacter pylori isolate 1 assessed as reduction in bacterial growth measured after 48 hrs by resazurin staining-based microdilution method
In short: (§4)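 Clinical isolates from gastric biopsies of patients who failed ≥2 therapies; resistance classified by EUCAST breakpoints. […] Read by resazurin colour change as the lowest concentration giving complete growth inhibition.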

[23] = molecular target: T1, Flavodoxin (Helicobacter pylori (strain ATCC 700392 / 26695) (Campylobacter pylori)); experiment: Inhibition of flavodoxin in metronidazole-resistant Helicobacter pylori isolate 2 assessed as reduction in bacterial growth measured after 48 hrs by resazurin staining-based microdilution method; in short: as §4
[24] = molecular target: T1, Flavodoxin (Helicobacter pylori (strain ATCC 700392 / 26695) (Campylobacter pylori)); experiment: Inhibition of flavodoxin in clarithromycin/metronidazole-resistant Helicobacter pylori isolate 4 assessed as reduction in bacterial growth measured after 48 hrs by resazurin staining-based microdilution method; in short: as §4
[25] = molecular target: T1, Flavodoxin (Helicobacter pylori (strain ATCC 700392 / 26695) (Campylobacter pylori)); experiment: Inhibition of flavodoxin in clarithromycin/metronidazole-resistant Helicobacter pylori isolate 6 assessed as reduction in bacterial growth measured after 48 hrs by resazurin staining-based microdilution method

Row | Compound | CC50 [1] | MIC [2] | MIC [3] | MIC [4] | selectivity ratio [5] | selectivity ratio [6] | selectivity ratio [7] | Activity [14] | Activity [15] | Activity [16] | Activity [17] | further results
1 | O=[N+]([O-])CCc1ccccc1 | > 1000 µM | 212 µM (≈ 32 µg/mL) | 212 µM (≈ 32 µg/mL) | 106 µM (≈ 16 µg/mL) | > 4.7 | > 4.7 | > 9.4 | Active | Active | Non-Toxic | Non-Toxic | selectivity ratio [8]: 4.7; selectivity ratio [9]: 4.7; selectivity ratio [10]: 4.7; selectivity ratio [11]: 605; selectivity ratio [12]: 4.7; selectivity ratio [13]: 4.7
2 | COc1ccc(C2(C)SCc3cc(C)c(C)cc3CS2)cc1 | – | 6.1 µM (≈ 2.02 µg/mL) | 3 µM (≈ 0.992 µg/mL) | 3 µM (≈ 0.992 µg/mL) | – | – | – | Active | Active | – | – | Stability [18]: Stable
3 | NCCc1ccccc1 [PHENETHYLAMINE] | > 1000 µM | 132 µM (≈ 16 µg/mL) | 66 µM (≈ 8 µg/mL) | 66 µM (≈ 8 µg/mL) | > 7.6 | > 15 | > 15 | Active | Active | Non-Toxic | Non-Toxic | Activity [19]: Non-Toxic; Activity [20]: Non-Toxic; Activity [21]: Non-Toxic
4 | COc1ccc(CSc2ccc(N)c3nonc23)cc1 | – | 13.9 µM (≈ 3.99 µg/mL) | 27.8 µM (≈ 7.99 µg/mL) | 27.8 µM (≈ 7.99 µg/mL) | – | – | – | Active | Active | – | – | inhibition [22]: Active; inhibition [23]: Active; inhibition [24]: Active; inhibition [25]: Active; Stability [18]: Stable
5 | Cc1ncc([N+](=O)[O-])n1CCO [METRONIDAZOLE] | > 1000 µM | 2.9 µM (≈ 0.496 µg/mL) | 187 µM (≈ 32 µg/mL) | 12 µM (≈ 2.05 µg/mL) | > 345 | > 5.3 | > 83 | Active | Active | Non-Toxic | Non-Toxic | –
6 | COc1ccc(CSc2ccc([N+](=O)[O-])c3nonc23)cc1 | – | 0.78 µM (≈ 0.248 µg/mL) | 1.6 µM (≈ 0.508 µg/mL) | 6.3 µM (≈ 2 µg/mL) | – | – | – | Active | Active | – | – | Stability [18]: Stable
7 | O/N=C/Cc1cc(C(F)(F)F)cc(C(F)(F)F)c1 | > 500 µM | 236 µM (≈ 64 µg/mL) | 59 µM (≈ 16 µg/mL) | 118 µM (≈ 32 µg/mL) | > 2.1 | > 8.5 | > 4.2 | Active | Active | Non-Toxic | Non-Toxic | selectivity ratio [8]: 4.2; selectivity ratio [9]: 4.2; selectivity ratio [10]: 4.2; selectivity ratio [11]: 34; selectivity ratio [12]: 4.2; selectivity ratio [13]: 4.2
8 | Cc1ncc(N)n1CCO | > 1000 µM | > 453 µM | 227 µM (≈ 32 µg/mL) | 453 µM (≈ 64 µg/mL) | – | > 4.4 | > 2.2 | Active | Active | Non-Toxic | Non-Toxic | –
9 | O=[N+]([O-])C1=Cc2cc(Cl)cc(Cl)c2OC1c1ccc(F)cc1 (configuration not stated) | – | 0.37 µM (≈ 0.126 µg/mL) | 0.37 µM (≈ 0.126 µg/mL) | 0.37 µM (≈ 0.126 µg/mL) | – | – | – | Active | Active | – | – | –
10 | COc1ccc(C[S+]([O-])c2ccc([N+](=O)[O-])c3nonc23)cc1 (configuration not stated) | 179 µM | 12 µM (≈ 4 µg/mL) | 6 µM (≈ 2 µg/mL) | 6 µM (≈ 2 µg/mL) | 15 | 30 | 30 | Active | Active | Non-Toxic | Non-Toxic | –
11 | ONCCc1ccccc1 | > 1000 µM | > 233 µM | > 233 µM | > 233 µM | – | – | – | Active | Active | Non-Toxic | Non-Toxic | –
12 | COc1ccc(CS(=O)(=O)c2ccc(N)c3nonc23)cc1 | > 1000 µM | 100 µM (≈ 31.9 µg/mL) | 100 µM (≈ 31.9 µg/mL) | 100 µM (≈ 31.9 µg/mL) | > 10 | > 10 | > 10 | Active | Active | Non-Toxic | Non-Toxic | selectivity ratio [8]: 10; selectivity ratio [9]: 10; selectivity ratio [10]: 20; selectivity ratio [11]: 20; selectivity ratio [12]: 10; selectivity ratio [13]: 10
